Assay results taken from ChEMBL document CHEMBL5131497, “Design, Synthesis, and Characterization of TNP-2198, a Dual-Targeted Rifamycin-Nitroimidazole Conjugate with Potent Activity against Microaerophilic and Anaerobic Bacterial Pathogens” (J Med Chem, 2022).
Converted amounts (≈) assume the structure as drawn. The source made the active and inactive calls. No cut-off for these calls is given here.

What was measured:
[1] = Drug distribution in Sprague-Dawley rat brain measured at 6 hrs; format: ADME, tissue-based; details: read-out: Ct
In short: (§1)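 Sprague–Dawley rats were dosed with TNP-2198. Concentrations were measured in plasma (ng/mL) and in tissues or contents (ng/g) at 0.5, 2, 6, 12 and 24 h after dosing. Values below the limit of quantification are reported as BLOQ.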

[2] = test system: Helicobacter pylori; assay: Antibacterial activity against rifampicin-resistant Helicobacter pylori CB1614 harboring rpoBL525I/D530N mutant measured after 5 days by agar dilution method; format: functional; details: CB1614, 120 h, time 5 day
In short: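 Agar dilution per CLSI. Wild-type ATCC 700392 (CB1531) and its derivatives carry defined resistance determinants. Drugs, alone or in 1:1 molar mixtures, were diluted 2-fold from 100× stocks into Mueller–Hinton agar with aged (≥2 weeks) sheep blood (5% v/v). MIC read after 5 days at 35 °C under microaerobic conditions from a campylobacter gas-generating system.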

[3] = AUC in Sprague-Dawley rat at 50 mg/kg, po; format: ADME, organism-based; parameters: dose 50 mg/kg, route po; details: in vivo
In short: (§2)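 Plasma PK after single intravenous or oral dosing. Mice C57BL/6 at 5 mg/kg IV or 20 mg/kg PO; Sprague–Dawley rats at 10 mg/kg IV or 50 mg/kg PO; beagle dogs at 5 mg/kg IV or 25 mg/kg PO. AUC reported in ng·h/mL. Clearance from the IV arms in mL/min·kg.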

[4] = Volume of distribution at steady state in Sprague-Dawley rat at 10 mg/kg, iv; format: ADME, organism-based; details: in vivo, read-out: Vdss
[5] = test system: Clostridioides difficile; assay: Antibacterial activity against fluoroquinolone-resistant Clostridioides difficile CB1941 harboring gyrAD71Y/T82A mutant measured after 3 days; format: functional; details: CB1941, 72 h, time 3 day
[6] = Tmax in Sprague-Dawley rat at 50 mg/kg, po; format: ADME, organism-based; details: in vivo
[7] = Drug distribution in Sprague-Dawley rat gums measured at 2 hrs; format: ADME, tissue-based, Gingiva; details: read-out: Ct; in short: as §1
[8] = Volume of distribution at steady state in C57BL/6 mouse at 5 mg/kg, iv; format: ADME, organism-based; details: in vivo, read-out: Vdss
[9] = Drug distribution in Sprague-Dawley rat vaginal secretion measured at 2 hrs; format: ADME, tissue-based, Vaginal fluid; details: female, read-out: Ct; in short: as §1
[10] = test system: Helicobacter pylori; assay: Resistance development in Helicobacter pylori MMX 3719 assessed as spontaneous resistance frequency using at 1.90 x 10^8 CFU inoculum at 4 ug/ml; format: functional; details: dose 4 µg/ml
In short: (§3)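 H. pylori MMX 3719 exposed to 0.5, 1, 2 and 4 µg/mL drug with an inoculum of 1.90×10^8 CFU at each level. Two independent tests were run, and resistant colonies were counted and averaged. A spontaneous resistance frequency was reported for each concentration, and the MPC was taken across the concentrations tested.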

[11] = test system: Helicobacter pylori; assay: Antibacterial activity against Helicobacter pylori infected in C57/BL6 mouse assessed as bacterial load in stomach at 5 mg/kg administered twice daily via oral gavage starting from 7 days post inoculation and administered for 7 days (reference value: 5.25 log10CFU); format: functional; details: time 7 day
[12] = Drug distribution in Sprague-Dawley rat stomach tissue measured at 2 hrs; format: ADME, tissue-based; details: read-out: Ct; in short: as §1
[13] = test system: Bifidobacterium breve; assay: Antibacterial activity against Bifidobacterium ATCC 15698; format: functional
[14] = Drug distribution in Sprague-Dawley rat stomach content measured at 2 hrs; format: ADME, tissue-based; details: read-out: Ct; in short: as §1
[15] = Volume of distribution at steady state in Beagle dog at 5 mg/kg, iv; format: ADME, organism-based, Canis lupus familiaris; details: in vivo, read-out: Vdss
[16] = Half life in Sprague-Dawley rat at 50 mg/kg, po; format: ADME, organism-based; details: in vivo
[17] = test system: Clostridium sporogenes; assay: Antibacterial activity against Clostridium sporogenes ATCC 19404; format: functional
[18] = Drug distribution in Sprague-Dawley rat stomach tissue measured at 6 hrs; format: ADME, tissue-based; details: read-out: Ct; in short: as §1
[19] = Drug distribution in Sprague-Dawley rat brain measured at 0.5 hrs; format: ADME, tissue-based; details: read-out: Ct; in short: as §1
[20] = Oral bioavailability in Sprague-Dawley rat at 50 mg/kg; format: ADME, organism-based; details: in vivo
[21] = test system: Syrian golden hamster; assay: Antibacterial activity against Clostridioides difficile UNT-103-1 infected in Syrian hamster assessed as survival at 5 mg/kg, po administered once a daily for 5 days after 18 hrs post 10 mg/kg clindamycin treatment; format: functional, Mesocricetus auratus; details: time 5 day
In short: (§4)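 Male Golden Syrian hamsters (80-90 g), housed singly, were gavaged with C. difficile UNT103-1 grown in sporulation medium broth and diluted to OD600 1 in prereduced broth. […] From 18 h later, drug or vehicle was given by oral gavage once daily for 5 days. Survival was recorded through day 21.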

[22] = AUC in C57BL/6 mouse at 20 mg/kg, po; format: ADME, organism-based; parameters: dose 20 mg/kg, route po; details: in vivo; in short: as §2
[23] = test system: Helicobacter pylori; assay: Bactericidal activity against Helicobacter pylori ATCC 700824 assessed as reduction in CFU at 4 to 16 times MIC by time kill assay; format: functional, organism-based
[24] = test system: Veillonella parvula; assay: Antibacterial activity against Veillonella parvula ATCC 17745 MMX 1272; format: functional
[25] = Drug distribution in Sprague-Dawley rat stomach content measured at 6 hrs; format: ADME, tissue-based; details: read-out: Ct; in short: as §1
[26] = Drug distribution in Sprague-Dawley rat large intestine tissue measured at 12 hrs; format: ADME, tissue-based; details: read-out: Ct; in short: as §1
[27] = test system: Clostridioides difficile; assay: Antibacterial activity against rifampicin-resistant Clostridium difficile MMX 3587; format: functional
[28] = test system: Phocaeicola vulgatus; assay: Antibacterial activity against metronidazole-resistant Bacteroides vulgatus 3490; format: functional
[29] = AUC in Beagle dog at 5 mg/kg, iv; format: ADME, organism-based, Canis lupus familiaris; parameters: dose 5 mg/kg, route iv; details: in vivo; in short: as §2
[30] = test system: Gardnerella vaginalis; assay: Antibacterial activity against Gardnerella vaginalis ATCC 14018; format: functional
[31] = Clearance in Beagle dog at 5 mg/kg, iv; format: ADME, organism-based, Canis lupus familiaris; details: in vivo; in short: as §2
[32] = test system: Clostridioides difficile; assay: Antibacterial activity against Clostridioides difficile clinical isolate USA; format: functional
[33] = test system: Prevotella bivia; assay: Antibacterial activity against metronidazole-resistant Prevotella bivia MMX 3454; format: functional
[34] = Drug distribution in Sprague-Dawley rat large intestine content measured at 2 hrs; format: ADME, tissue-based; details: read-out: Ct; in short: as §1
[35] = test system: Syrian golden hamster; assay: Antibacterial activity against Clostridioides difficile UNT-103-1 infected in Syrian hamster assessed as mortality at 5 mg/kg, po administered once a daily for 5 days after 18 hrs post 10 mg/kg clindamycin treatment and measured after 7 to 9 days; format: functional, Mesocricetus auratus; details: time 7-9 day; in short: as §4
[36] = Drug distribution in Sprague-Dawley rat vaginal tissue measured at 12 hrs; format: ADME, tissue-based, Vagina; details: female, read-out: Ct; in short: as §1
[37] = test system: Helicobacter pylori; assay: Antibacterial activity against Helicobacter pylori clinical isolate USA; format: functional
[38] = Drug distribution in Sprague-Dawley rat brain measured at 12 hrs; format: ADME, tissue-based; details: in vivo, BLD = below limit of detection; in short: as §1
[39] = AUC in Sprague-Dawley rat at 10 mg/kg, iv; format: ADME, organism-based; parameters: dose 10 mg/kg, route iv; details: in vivo; in short: as §2
[40] = test system: Helicobacter pylori; assay: Resistance development in Helicobacter pylori MMX 3719 assessed as spontaneous resistance frequency using at 1.90 x 10^8 CFU inoculum at 2 ug/ml; format: functional; details: dose 2 µg/ml; in short: as §3
[41] = AUC in Beagle dog at 25 mg/kg, po; format: ADME, organism-based, Canis lupus familiaris; parameters: dose 25 mg/kg, route po; details: in vivo; in short: as §2
[42] = test system: Gardnerella vaginalis; assay: Resistance development in Gardnerella vaginalis MMX 5973 assessed as spontaneous resistance frequency using at 4.50 x 10^8 CFU inoculum at 2 ug/ml; format: functional; details: dose 2 µg/ml
In short: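 Resistant colonies were counted at each drug concentration in two separate tests (test 1, test 2) and averaged. The spontaneous resistance frequency was taken from the mean colony count relative to the inoculum plated. Drug levels tested were 0.5, 1, 2 and 4 µg/mL, and a mutation prevention concentration (MPC) was also reported.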

[43] = Antibacterial activity against Mobiluncus mulieris ATCC 35243; format: functional

CO[C@H]1/C=C/O[C@@]2(C)Oc3c(C)c(O)c4c(c3C2=O)C2=NC3(CCN(CCn5c([N+](=O)[O-])cnc5C)CC3)NC2=C(NC(=O)/C(C)=C\C=C\[C@H](C)[C@H](O)[C@@H](C)[C@@H](O)[C@@H](C)[C@H](OC(C)=O)[C@@H]1C)C4=O [RIFASUTENIZOL]
concentration at 6 h [1]: 156 ng/g | MIC [2]: 0.125 µg/mL (≈ 0.132 µM) | AUC [3]: 15400 ng·h/mL | Vd [4]: 1.6 L/kg | MIC [5]: ≤ 0.002 µg/mL | Tmax [6]: 1.8 h | concentration at 2 h [7]: 6040 ng/g | Vd [8]: 0.9 L/kg | concentration at 2 h [9]: 43700 ng/g | Activity [10]: <5 10^-9No_unit | Activity [11]: 2.89 log10CFU | concentration at 2 h [12]: 72500 ng/g | MIC [13]: 0.015 µg/mL (≈ 0.0159 µM) | concentration at 2 h [14]: 1.75e+06 ng/g | Vd [15]: 2.8 L/kg | half-life [16]: 0.94 h | MIC [17]: 0.015 µg/mL (≈ 0.0159 µM) | concentration at 6 h [18]: 10600 ng/g | concentration at 0.5 h [19]: 114 ng/g | bioavailability [20]: 48% | Activity [21]: 100% | AUC [22]: 3040 ng·h/mL | Activity [23]: Active | MIC [24]: 2 µg/mL (≈ 2.12 µM) | concentration at 6 h [25]: 28800 ng/g | concentration at 12 h [26]: 31.6 ng/g | MIC [27]: 0.25 µg/mL (≈ 0.265 µM) | MIC [28]: 0.03 µg/mL (≈ 0.0318 µM) | AUC [29]: 4530 ng·h/mL | MIC [30]: 0.004 µg/mL (≈ 0.00424 µM) | clearance [31]: 20 mL/min/kg | MIC [32]: 0.002 µg/mL (≈ 0.00212 µM) | MIC90 [32]: 1 µg/mL (≈ 1.06 µM) | MIC [33]: 0.015 µg/mL (≈ 0.0159 µM) | concentration at 2 h [34]: 1170 ng/g | Activity [35]: 10% | concentration at 12 h [36]: 35.8 ng/g | MIC [37]: ≤ 0.001 µg/mL | MIC90 [37]: 0.125 µg/mL (≈ 0.132 µM) | Ct [38]: Bld | AUC [39]: 6490 ng·h/mL | Activity [40]: <5 10^-9No_unit | AUC [41]: 14800 ng·h/mL | Activity [42]: <2 10^-9No_unit | MIC [43]: 0.001 µg/mL (≈ 0.00106 µM)
